From PubChem BioAssay
Runt-SMMHC FRET: Runt domain-CBFb-SMMHC interaction inhibition. actives 0.74% (n = 220,000). inhibition, % at 20 µM. Cerulean-Runt/Venus-CBFb-SMMHC FRET ratio 530/480, 1 h. Q01196+Q13951;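 active = mean inhibition across duplicate retests at 20 µM reaching about 50%, limit read from the data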;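 also: 0% = DMSO wells and 100% = wells with excess untagged CBFb-SMMHC; inhibitors lower the FRET ratio by blocking Runt binding to CBFb-SMMHC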
MEX-5 binding: C. elegans MEX-5 TCR-2 RNA binding activity; MEX-5/FITC-TCR2 RNA binding, fluorescence polarization; stronger effect = lower value; activity score (negative = inhibition of binding), % at 10 µM; actives 0.38% (n = 300,000);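 active = inhibition past about -25% in most replicates, and total fluorescence under double the plate's negative control median, limit read from the data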;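 also: 0% = DMSO and -100% = 5 µM competing unlabeled TCR2 RNA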
Runt-CBFb FRET: blocks binding of human RUNX1 Runt domain to CBFb. Cerulean-Runt/Venus-CBFb FRET ratio 530/480, 1 h. Q01196+Q13951. actives 0.46% (n = 220,000). inhibition, % at 20 µM;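 active = inhibition over about 50% at 20 µM in the single-dose screen, limit read from the data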;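 also: 0% = DMSO wells and 100% = excess unlabeled CBFb competitor control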
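Doses: 20 µM compound in 1% DMSO | Material: Cerulean-labeled Runt domain protein | Amount: Each fluorescent fusion protein 100 nM | Schedule: Two 1 h room-temperature incubations shielded from light | Measured by: FRET fluorescence | Evaluation: Loss of energy transfer signal | Controls: Unlabeled CBFb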
LANA-H2A inh: blocks KSHV LANA binding to histone H2A/H2B. inhibition, % (no concentration beside the values). actives 0.6% (n = 320,000). cell-free LANA-H2A/H2B peptide, fluorescence polarization. Q9QR71; in the data active = inhibition mostly above about 10%, no sharp cut-off; inactive = mostly below about 6.7%
EBV gp42 block: blocks Epstein-Barr virus glycoprotein 42 binding; Fluorescence polarization binding assay, mP read-out; inhibition, % (tested at 21.74 µM); actives 0.42% (n = 220,000); in the data active = inhibition above about 50%
RanGTP-Imp inh: disruptors of Ran-importin-beta complex formation – biochemical, FRET, CFP-Ran, YFP-importin-beta, homogeneous, primary screen; cell-free CFP-Ran/YFP-importin-beta FRET ratio; inhibition, % (concentration not given with the values); actives 1.1% (n = 300,000); AID 2216;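 active = more than half of the replicate wells show a fall in the fluorescence ratio signal beyond about 16%, limit read from the data, passing the limit was not always enough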;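 also: 0% = DMSO wells and 100% = Ran loaded with GDP instead of GTP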
* = called active by the depositor; ? = inconclusive; · = no result shown. Rows were chosen to be rich in hits. Some 2.4% of all compounds tested hit in one or more screens of this group.

SMILES | Runt-SMMHC FRET | MEX-5 binding | Runt-CBFb FRET | LANA-H2A inh | EBV gp42 block | RanGTP-Imp inh
COc1ccc(N=Cc2c(O)n(-c3cccc(C)n3)c(=O)c3ccccc23)c(OC)c1 | -10 | -69* | -249 | 5 | -2 | 12
CN=C1S/C(=C\c2ccc(N3CCCC3)c(F)c2)C(=O)N1C | -78 | -59* | -54 | 4 | -23 | 8
NC(=S)c1cc2ccc(O)cc2oc1=O | 82* | -9 | 9 | · | 2 | 147*
Cc1ncc(CO)c(/C=N/NC(=S)Nc2ccc(Cl)c(Cl)c2)c1O | 10 | 1 | 11 | -1 | -6 | 5
Cc1ccc2cc3c(N)c(C(=O)N4CCOCC4)sc3nc2c1 | -5 | -8 | -1 | 1 | -3 | 5
Nc1ccc(O)c2c1C(=O)c1ccccc1C2=O | -5 | -9 | -3 | -1 | 125* | 6
CCCc1cc(C(=O)O)c2ccccc2n1 | -7 | 0 | 0 | 3 | -9 | 3
Cc1ccc(F)cc1NC(=O)C1CC(=O)N(CCc2ccccc2)C1 (configuration not stated) | -4 | -3 | 1 | -4 | -2 | -1
O=C(CSc1ccc(Br)cc1)Nc1ccc(N2CCOCC2)cc1 | · | -1 | · | 5 | · | -1
CCC1OC2(C)OC(=N)C1(C#N)C(C#N)(C#N)C2c1ccccc1 (configuration not stated) | 67 | -9 | 22 | 5 | -14 | 33*
COc1cc(/C=N/Nc2nc(=O)[nH]nc2C)cc([N+](=O)[O-])c1O | -1 | -79* | -5 | 1 | -3 | -3
COc1cc(-c2c(C#N)c(N)nc(SCc3ccncc3)c2C#N)cc(OC)c1OC | 4 | 7 | -3 | -1 | 7 | 8
COCCCNc1c2c3c(cccc3[nH]c1=O)C(=O)c1ccccc1-2 | -71 | · | -3 | 123* | -88 | ·
COc1ccc(-c2noc(CCCc3ccccc3)n2)cc1OC | -5 | -3 | -4 | -1 | -2 | 26*
CC(=O)Nc1ccc(NC(=O)c2cccc(-c3cc4ccccc4oc3=O)c2)cc1 | -2 | 0 | -42 | -2 | 1 | -5
CC(C)c1ccc(NC(=O)CN2C(=O)NC(C)(C3CC3)C2=O)cc1 (configuration not stated) | · | · | · | 0 | · | ·
CCN1CC2=C(OC(N)=C(C#N)C2c2ccccc2)/C(=C\c2ccccc2)C1 (configuration not stated) | 1 | -1 | 4 | 3 | 12 | 21*
O=C(Oc1ccc(C(=S)N2CCOCC2)cc1Br)c1cc(Cl)ccc1Cl | -4 | 0 | · | 1 | -7 | 1
Cc1c(NC(=O)CN2C(=O)NC(CCc3ccccc3)C2=O)c(=O)n(-c2ccccc2)n1C (configuration not stated) | 2 | -2 | 0 | 0 | -15 | 34*
Cc1nc(NCCCn2ccnc2)c2ccccc2n1 | -4 | 3 | -1 | -2 | -20 | -1
O=C(CN1C(=O)NC(Cc2c[nH]c3ccccc23)C1=O)Nc1cccc(S(=O)(=O)N2CCOCC2)c1 (configuration not stated) | -4 | 2 | 0 | 25* | 6 | ?
CCOc1ccc(S(=O)(=O)N2CCC(C(=O)NCc3ccccc3CN3CCCC3)CC2)cc1 | · | · | · | 0 | · | ·
CC(=O)c1c(Cl)nc2ccc(Br)cc2c1-c1ccccc1 | · | -1 | · | 0 | · | 3
CCCCn1nc(NC(=O)CC)c2cc3cc(OC)ccc3nc21 | · | 0 | · | 5 | · | 65*
CSc1ccc(CC(=O)N2CCC(n3nccc3NC(=O)C3CC3)CC2)cc1 | · | 3 | · | 0 | · | ?
SMILES | Runt-SMMHC FRET | MEX-5 binding | Runt-CBFb FRET | LANA-H2A inh | EBV gp42 block | RanGTP-Imp inh
O=C(Nc1sc2c(c1C(=O)NCc1ccco1)CCCC2)c1ccc2c(c1)OCO2 | 65* | 2 | 37 | 8 | -12 | ?
CC1=NN2C(=N)/C(=C\c3cc(C)n(-c4ccccc4)c3C)C(=O)N=C2S1 | 4 | -2 | -7 | -3 | 2 | 39*
S=C(Nc1ccc2nc(-c3ccccn3)c(-c3ccccn3)nc2c1)N1CCCCC1 | · | · | · | · | 55* | ·
COc1cc(CN2CCN(CCc3ccccc3)C(CCO)C2)cc(OC)c1 (configuration not stated) | 4 | 2 | -1 | -5 | -10 | 1
CCN1CCc2c(sc(NC(=O)c3ccc(S(=O)(=O)N(C)CC4CCCO4)cc3)c2C(N)=O)C1 (configuration not stated) | · | -2 | · | 2 | · | 48*
Cc1ccc(Cn2c(=N)c(C#N)cc3c(=O)n4cccc(C)c4nc32)cc1 | · | 0 | · | 6 | 1 | 63*
